ChEMBL document CHEMBL2321837, “Discovery of novel inhibitors targeting the Mycobacterium tuberculosis O-acetylserine sulfhydrylase (CysK1) using virtual high-throughput screening” (Bioorg Med Chem Lett, 2013)
pIC50, pKi: −log10 of the molar value. ≈ marks a conversion by molar mass, not a printed value.

Columns and labels:
[1] = Cytotoxicity against HEK293T cells assessed as growth inhibition at 50 uM by MTT assay relative to control; assay type: cell-based, HEK-293T; settings: human, read-out: GI
[2] = Cytotoxicity against HEK293T cells assessed as growth inhibition at 25 uM by MTT assay relative to control; assay type: cell-based, HEK-293T; settings: human, read-out: GI
[3] = system: Mycobacterium tuberculosis; assay: Antimycobacterial activity against Mycobacterium tuberculosis H37Rv ATCC 27294 assessed as growth inhibition by NCCLS agar dilution method; assay type: functional
In short: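 M. tuberculosis H37Rv (ATCC27294) agar dilution, compounds 50 to 0.78 µg/mL in duplicates. MIC taken as lowest concentration completely inhibiting growth; isoniazid and ethambutol as reference compounds.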

[4] = biological target: O-acetylserine sulfhydrylase (Mycobacterium tuberculosis) (UniProt P9WP55); assay: Inhibition of Mycobacterium tuberculosis CysK1 using O-acetyl-L-serine as substrate assessed as L-cycteine formation at 100 uM after 5 mins by spectrophotometric analysis relative to control
In short: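 Single-point screen of compounds at 100 µM. Assay mix (MOPS pH 7.0, O-acetyl-L-serine, CysK1) was preincubated 5 min at room temperature, then started with 1 mM sodium sulphide for 20 min. It was stopped with trichloroacetic acid (final 16.6%), then acid-ninhydrin reagent was added and heated at 96 °C for 10 min. After 1:1 ethanol dilution, OD was read at 560 nm; triplicates. Controls were DFSI tetrapeptide (100 µM, 100% inhibition) and no inhibitor (0%).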

[5] = biological target: T1, O-acetylserine sulfhydrylase (Mycobacterium tuberculosis, UniProt P9WP55); assay: Inhibition of Mycobacterium tuberculosis CysK1 using O-acetyl-L-serine as substrate assessed as L-cycteine formation after 5 mins by spectrophotometric analysis
In short: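 Dose–response: serial 1:3 dilutions prepared in 50% DMSO (final DMSO 5%). Final mix was 100 mM MOPS pH 7.0, 2 mM O-acetyl-L-serine, […] CysK1, preincubated 5 min at room temperature. The reaction was started with sodium sulphide (final 1 mM). Aliquots taken at time intervals were assayed for L-cysteine by acid-ninhydrin. Specific activity vs concentration was fitted to a sigmoid for IC50.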

[6] = biological target: T1, O-acetylserine sulfhydrylase; assay: Competitive inhibition of Mycobacterium tuberculosis CysK1
In short: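 Purified CysK1 preincubated 5 min at room temperature with 1:3 serial compound dilutions in 100 mM MOPS pH 7.0 and 2 mM O-acetyl-L-serine, 5% DMSO final. Reaction started with sodium sulphide (1 mM final); aliquots were taken at time intervals. L-cysteine was measured by acid-ninhydrin (96 °C, 10 min) at 560 nm. IC50 came from sigmoid fits of specific activity.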

| SMILES | inhibition at 50 µM [1] [%] | inhibition at 25 µM [2] [%] | MIC [3] [µM] | inhibition [4] [%] | pIC50 [5] | pKi [6] |
| --- | --- | --- | --- | --- | --- | --- |
| O=C1N=C2SC([N+](=O)[O-])=CN2C2=NC(=S)NC(c3ccccc3O)C12 (stereo not drawn) | 12 | 0.1 | 33.3 (≈ 12.5 µg/mL) | 68.8 |  |  |
| O=C1N=C2SC([N+](=O)[O-])=CN2C2=NC(=S)NC(c3ccccc3)C12 (stereo not drawn) | 25.3 | 0 | 69.6 (≈ 25 µg/mL) | 90.4 |  |  |
| NNC(=O)c1ccncc1 [ISONIAZID] |  |  | 0.72 (≈ 0.0987 µg/mL) |  |  |  |
| O=C1N=C2C(C(=O)N=C3SC([N+](=O)[O-])=CN32)C(c2ccccc2O)N1 (stereo not drawn) | 0 | 0 | 69.6 (≈ 25 µg/mL) | 107 |  |  |
| O=C1N=C2C(C(=O)N=C3SC([N+](=O)[O-])=CN32)C(c2ccccc2C(F)(F)F)N1 (stereo not drawn) | 13.1 | 5.7 | 7.6 (≈ 3.13 µg/mL) | 13.8 | 4.75 |  |
| COc1cc(C2NC(=S)N=C3C2C(=O)N=C2SC([N+](=O)[O-])=CN23)ccc1O (stereo not drawn) | 1.35 | 0 | 123 (≈ 50 µg/mL) | 89.2 |  |  |
| O=C1N=C2C(C(=O)N=C3SC([N+](=O)[O-])=CN32)C(c2ccc([N+](=O)[O-])cc2)N1 (stereo not drawn) | 9.4 | 2.6 | 129 (≈ 50 µg/mL) | 54.7 |  |  |
| O=C1N=C2SC([N+](=O)[O-])=CN2C2=NC(=S)NC(c3ccc([N+](=O)[O-])cc3)C12 (stereo not drawn) | 6.6 | 1.64 | 61.8 (≈ 25 µg/mL) | 70.6 |  |  |
| CC[C@H](C)[C@H](NC(=O)[C@H](CO)NC(=O)[C@H](Cc1ccccc1)NC(=O)[C@@H](N)CC(=O)O)C(=O)O |  |  |  |  | 5.13 | 5.30 |
| COc1cc(C2NC(=O)N=C3C2C(=O)N=C2SC([N+](=O)[O-])=CN23)ccc1O (stereo not drawn) | 0 | 0 | 128 (≈ 50 µg/mL) | 90.5 |  |  |
| O=C1N=C2SC([N+](=O)[O-])=CN2C2=NC(=S)NC(c3ccccc3C(F)(F)F)C12 (stereo not drawn) | 52.2 | 27.7 | 7.3 (≈ 3.12 µg/mL) | 89.4 |  |  |
| O=C1N=C2SC([N+](=O)[O-])=CN2C2=NC(=S)NC(c3ccc(Cl)cc3)C12 (stereo not drawn) | 14.6 | 7.4 | 15.9 (≈ 6.26 µg/mL) | 102 |  |  |
| Cc1ccccc1C1NC(=S)N=C2C1C(=O)N=C1SC([N+](=O)[O-])=CN12 (stereo not drawn) | 18.8 | 3.6 | 33.5 (≈ 12.5 µg/mL) | 15.9 | 4.75 |  |
| CN(C)c1ccc(C2NC(=S)N=C3C2C(=O)N=C2SC([N+](=O)[O-])=CN23)cc1 (stereo not drawn) | 26.8 | 8 | 15.5 (≈ 6.24 µg/mL) | 100 |  |  |
| CC[C@@H](CO)NCCN[C@@H](CC)CO [ETHAMBUTOL] |  |  | 4.71 (≈ 0.962 µg/mL) |  |  |  |
| Cc1ccccc1C1NC(=O)N=C2C1C(=O)N=C1SC([N+](=O)[O-])=CN12 (stereo not drawn) | 20.4 | 6 | 70 (≈ 25 µg/mL) | 103 |  |  |
| Cc1ccc(C2NC(=S)N=C3C2C(=O)N=C2SC([N+](=O)[O-])=CN23)cc1 (stereo not drawn) | 14.7 | 0 | 67 (≈ 25 µg/mL) | 106 |  |  |

| SMILES | inhibition at 50 µM [1] [%] | inhibition at 25 µM [2] [%] | MIC [3] [µM] | inhibition [4] [%] | pIC50 [5] | pKi [6] |
| --- | --- | --- | --- | --- | --- | --- |
| O=C1N=C2SC([N+](=O)[O-])=CN2C2=NC(=S)NC(c3cccc(Br)c3)C12 (stereo not drawn) | 13.5 | 6 | 7.1 (≈ 3.11 µg/mL) | 39.9 |  |  |
| O=C1N=C2SC([N+](=O)[O-])=CN2C2=NC(=S)NC(c3ccccc3[N+](=O)[O-])C12 (stereo not drawn) | 8.7 | 1 | 30.9 (≈ 12.5 µg/mL) | 11.3 | 4.52 |  |
| O=C1N=C2C(C(=O)N=C3SC([N+](=O)[O-])=CN32)C(c2ccc(Cl)cc2)N1 (stereo not drawn) | 0 | 0 | 66.2 (≈ 25 µg/mL) | 80 |  |  |
| COc1ccc(C2NC(=S)N=C3C2C(=O)N=C2SC([N+](=O)[O-])=CN23)cc1 (stereo not drawn) | 14.6 | 0.2 | 32.1 (≈ 12.5 µg/mL) | 9.1 | 4.64 |  |
| CN(C)c1ccc(C2NC(=O)N=C3C2C(=O)N=C2SC([N+](=O)[O-])=CN23)cc1 (stereo not drawn) | 4.9 | 0 | 32.4 (≈ 12.5 µg/mL) | 92.7 |  |  |
| O=C1N=C2C(C(=O)N=C3SC([N+](=O)[O-])=CN32)C(c2ccc(F)cc2)N1 (stereo not drawn) | 10.7 | 5.4 | 17.3 (≈ 6.25 µg/mL) | 100 |  |  |
| O=C1N=C2C(C(=O)N=C3SC([N+](=O)[O-])=CN32)C(c2ccc(Br)cc2)N1 (stereo not drawn) | 11.2 | 6.1 | 29.6 (≈ 12.5 µg/mL) | 89.1 |  |  |
| O=C1N=C2C(C(=O)N=C3SC([N+](=O)[O-])=CN32)C(c2ccccc2[N+](=O)[O-])N1 (stereo not drawn) | 0 | 0 | 129 (≈ 50 µg/mL) | 93 |  |  |
| O=C1N=C2SC([N+](=O)[O-])=CN2C2=NC(=S)NC(c3ccc(F)cc3)C12 (stereo not drawn) | 43.4 | 30.6 | 16.6 (≈ 6.26 µg/mL) | 60 |  |  |
| O=C1N=C2C(C(=O)N=C3SC([N+](=O)[O-])=CN32)C(c2c(Cl)cccc2Cl)N1 (stereo not drawn) | 0 | 0 | 121 (≈ 50 µg/mL) | 57.8 |  |  |
| COc1ccc(C2NC(=O)N=C3C2C(=O)N=C2SC([N+](=O)[O-])=CN23)cc1 (stereo not drawn) | 7.3 | 0 | 134 (≈ 50 µg/mL) | 93.9 |  |  |
| O=C1N=C2C(C(=O)N=C3SC([N+](=O)[O-])=CN32)C(c2cccc(Br)c2)N1 (stereo not drawn) | 2.8 | 0 | 14.8 (≈ 6.25 µg/mL) | 60.1 |  |  |
| O=C1N=C2SC([N+](=O)[O-])=CN2C2=NC(=S)NC(c3c(Cl)cccc3Cl)C12 (stereo not drawn) | 30.7 | 21.3 | 58.4 (≈ 25 µg/mL) | 113 |  |  |
| Cc1ccc(C2NC(=O)N=C3C2C(=O)N=C2SC([N+](=O)[O-])=CN23)cc1 (stereo not drawn) | 0 | 0 | 70 (≈ 25 µg/mL) | 57.7 |  |  |
| O=C1N=C2SC([N+](=O)[O-])=CN2C2=NC(=S)NC(c3ccc(Br)cc3)C12 (stereo not drawn) | 6.5 | 2.5 | 28.5 (≈ 12.5 µg/mL) | 65.6 |  |  |
| O=C1N=C2C(C(=O)N=C3SC([N+](=O)[O-])=CN32)C(c2ccccc2)N1 (stereo not drawn) | 3.8 | 1.6 | > 146 | 84.1 |  |  |
